Source: ChEMBL document CHEMBL1275468, “Plasmid-mediated qnrB2 and carbapenemase gene bla(KPC-2) carried on the same plasmid in carbapenem-resistant ciprofloxacin-susceptible Enterobacter cloacae isolates” (2008)

Tests used:
Type in all cases: functional
Enterobacter cloacae [1] = assay: Antimicrobial activity against Enterobacter cloacae isolate 140 containing PFGE genetic clone A expressing beta-lactamase KPC-2 and SHV-12 gene by Etest in presence of beta-lactamase inhibitor Tazobactam
How it was run: (§1)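 Clinical carbapenem-resistant, blaKPC-2-carrying E. cloacae isolates; MIC read by Etest. Clonal relatedness typed by PFGE after SpeI (20 U) digestion of genomic DNA on a CHEF-DR III system. qnr genes, and aac(6′)-Ib-cr by PCR with BtsCI digestion, detected from cell-lysate templates.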

Enterobacter cloacae [2] = assay: Antimicrobial activity against Enterobacter cloacae isolate 293 containing PFGE genetic clone A expressing qnrB2 and beta-lactamase KPC-2 and SHV-12 gene by Etest in presence of beta-lactamase inhibitor Tazobactam; how it was run: as §1
Enterobacter cloacae [3] = assay: Antimicrobial activity against Enterobacter cloacae isolate 151 containing PFGE genetic clone A expressing qnrB2 and beta-lactamase KPC-2 gene by Etest in presence of beta-lactamase inhibitor Tazobactam; how it was run: as §1
Enterobacter cloacae [4] = assay: Antimicrobial activity against Enterobacter cloacae isolate 658 containing PFGE genetic clone B expressing qnrB2 and beta-lactamase KPC-2 and SHV-12 gene by Etest in presence of beta-lactamase inhibitor Tazobactam; how it was run: as §1
Escherichia coli [5] = assay: Antimicrobial activity against Escherichia coli T-625 harboring expressing qnrB2 and beta-lactamase KPC-2 and SHV-12 gene by Etest
How it was run: (§2)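 MIC read by Etest. Strains are E. coli GeneHogs (recA1) transformants. Plasmid DNA from clinical E. cloacae isolates was introduced by electroporation. Transformants were selected on LB agar with 100 μg/ml ampicillin, then PCR-screened for blaKPC, blaSHV and qnr genes.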

Escherichia coli [6] = assay: Antimicrobial activity against Escherichia coli T-781 harboring expressing qnrB2 and beta-lactamase KPC-2 and SHV-12 gene by Etest in presence of beta-lactamase inhibitor Tazobactam
Enterobacter cloacae [7] = assay: Antimicrobial activity against Enterobacter cloacae isolate 1 containing PFGE genetic clone A expressing qnrB2 and beta-lactamase KPC-2 and SHV-12 gene by Etest in presence of beta-lactamase inhibitor Tazobactam; how it was run: as §1
Enterobacter cloacae [8] = assay: Antimicrobial activity against Enterobacter cloacae isolate 837 containing PFGE genetic clone B expressing qnrB2 and beta-lactamase KPC-2 and SHV-12 gene by Etest in presence of beta-lactamase inhibitor Tazobactam; how it was run: as §1
Enterobacter cloacae [9] = assay: Antimicrobial activity against Enterobacter cloacae isolate 18 containing PFGE genetic clone A expressing qnrB2 and beta-lactamase KPC-2 and SHV-12 gene by Etest
Enterobacter cloacae [10] = assay: Antimicrobial activity against Enterobacter cloacae isolate 649 containing PFGE genetic clone B expressing qnrB2 and beta-lactamase KPC-2 and SHV-12 gene by Etest
Enterobacter cloacae [11] = assay: Antimicrobial activity against Enterobacter cloacae isolate 1 containing PFGE genetic clone A expressing qnrB2 and beta-lactamase KPC-2 and SHV-12 gene by Etest
Enterobacter cloacae [12] = assay: Antimicrobial activity against Enterobacter cloacae isolate 140 containing PFGE genetic clone A expressing beta-lactamase KPC-2 and SHV-12 gene by Etest
Enterobacter cloacae [13] = assay: Antimicrobial activity against Enterobacter cloacae isolate 533 containing PFGE genetic clone A expressing qnrB2 and beta-lactamase KPC-2 and SHV-12 gene by Etest in presence of beta-lactamase inhibitor Tazobactam; how it was run: as §1
Escherichia coli [14] = assay: Antimicrobial activity against Escherichia coli GeneHogs by Etest
How it was run: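 MIC read by Etest on the plasmid-free electroporation recipient, E. coli GeneHogs (recA1 mutant).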

Enterobacter cloacae [15] = assay: Antimicrobial activity against Enterobacter cloacae isolate 625 containing PFGE genetic clone A expressing qnrB2 and beta-lactamase KPC-2 and SHV-12 gene by Etest
Enterobacter cloacae [16] = assay: Antimicrobial activity against Enterobacter cloacae isolate 622 containing PFGE genetic clone A expressing qnrB2 and beta-lactamase KPC-2 and SHV-12 gene by Etest in presence of beta-lactamase inhibitor Tazobactam; how it was run: as §1
Enterobacter cloacae [17] = assay: Antimicrobial activity against Enterobacter cloacae isolate 837 containing PFGE genetic clone B expressing qnrB2 and beta-lactamase KPC-2 and SHV-12 gene by Etest
Enterobacter cloacae [18] = assay: Antimicrobial activity against Enterobacter cloacae isolate 293 containing PFGE genetic clone A expressing qnrB2 and beta-lactamase KPC-2 and SHV-12 gene by Etest
Escherichia coli [19] = assay: Antimicrobial activity against Escherichia coli T-622 harboring expressing qnrB2 and beta-lactamase KPC-2 and SHV-12 gene by Etest; how it was run: as §2
Escherichia coli [20] = assay: Antimicrobial activity against Escherichia coli T-622 harboring expressing qnrB2 and beta-lactamase KPC-2 and SHV-12 gene by Etest in presence of beta-lactamase inhibitor Tazobactam
Enterobacter cloacae [21] = assay: Antimicrobial activity against Enterobacter cloacae isolate 658 containing PFGE genetic clone B expressing qnrB2 and beta-lactamase KPC-2 and SHV-12 gene by Etest
Enterobacter cloacae [22] = assay: Antimicrobial activity against Enterobacter cloacae isolate 656 containing PFGE genetic clone A expressing beta-lactamase KPC-2 and SHV-12 gene by Etest in presence of beta-lactamase inhibitor Tazobactam; how it was run: as §1
Escherichia coli [23] = assay: Antimicrobial activity against Escherichia coli T-781 harboring expressing qnrB2 and beta-lactamase KPC-2 and SHV-12 gene by Etest; how it was run: as §2
Enterobacter cloacae [24] = assay: Antimicrobial activity against Enterobacter cloacae isolate 4469 containing PFGE genetic clone C expressing qnrB2 and beta-lactamase KPC-2 and SHV-12 gene by Etest
Enterobacter cloacae [25] = assay: Antimicrobial activity against Enterobacter cloacae isolate 151 containing PFGE genetic clone A expressing qnrB2 and beta-lactamase KPC-2 gene by Etest
Escherichia coli [26] = assay: Antimicrobial activity against Escherichia coli T-625 harboring expressing qnrB2 and beta-lactamase KPC-2 and SHV-12 gene by Etest in presence of beta-lactamase inhibitor Tazobactam
Enterobacter cloacae [27] = assay: Antimicrobial activity against Enterobacter cloacae isolate 185 containing PFGE genetic clone A expressing qnrB2 aac(6')-Ib-cr and beta-lactamase KPC-2 and SHV-12 gene by Etest
Enterobacter cloacae [28] = assay: Antimicrobial activity against Enterobacter cloacae isolate 622 containing PFGE genetic clone A expressing qnrB2 and beta-lactamase KPC-2 and SHV-12 gene by Etest
Enterobacter cloacae [29] = assay: Antimicrobial activity against Enterobacter cloacae isolate 4469 containing PFGE genetic clone C expressing qnrB2 and beta-lactamase KPC-2 and SHV-12 gene by Etest in presence of beta-lactamase inhibitor Tazobactam
Enterobacter cloacae [30] = assay: Antimicrobial activity against Enterobacter cloacae isolate 625 containing PFGE genetic clone A expressing qnrB2 and beta-lactamase KPC-2 and SHV-12 gene by Etest in presence of beta-lactamase inhibitor Tazobactam; how it was run: as §1
Enterobacter cloacae [31] = assay: Antimicrobial activity against Enterobacter cloacae isolate 185 containing PFGE genetic clone A expressing qnrB2 aac(6')-Ib-cr and beta-lactamase KPC-2 and SHV-12 gene by Etest in presence of beta-lactamase inhibitor Tazobactam; how it was run: as §1
Escherichia coli [32] = assay: Antimicrobial activity against Escherichia coli GeneHogs by Etest in presence of beta-lactamase inhibitor Tazobactam
How it was run: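 Recipient is E. coli GeneHogs (recA1), electroporated with plasmid DNA from clinical isolates. Transformants were selected on LB agar with 100 μg/ml ampicillin and PCR-screened for blaKPC, blaSHV and qnr genes. MIC read by Etest.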

Enterobacter cloacae [33] = assay: Antimicrobial activity against Enterobacter cloacae isolate 781 containing PFGE genetic clone B expressing qnrB2 and beta-lactamase KPC-2 and SHV-12 gene by Etest
Enterobacter cloacae [34] = assay: Antimicrobial activity against Enterobacter cloacae isolate 18 containing PFGE genetic clone A expressing qnrB2 and beta-lactamase KPC-2 and SHV-12 gene by Etest in presence of beta-lactamase inhibitor Tazobactam; how it was run: as §1
Enterobacter cloacae [35] = assay: Antimicrobial activity against Enterobacter cloacae isolate 781 containing PFGE genetic clone B expressing qnrB2 and beta-lactamase KPC-2 and SHV-12 gene by Etest in presence of beta-lactamase inhibitor Tazobactam; how it was run: as §1
Enterobacter cloacae [36] = assay: Antimicrobial activity against Enterobacter cloacae isolate 649 containing PFGE genetic clone B expressing qnrB2 and beta-lactamase KPC-2 and SHV-12 gene by Etest in presence of beta-lactamase inhibitor Tazobactam; how it was run: as §1
Enterobacter cloacae [37] = assay: Antimicrobial activity against Enterobacter cloacae isolate 656 containing PFGE genetic clone A expressing beta-lactamase KPC-2 and SHV-12 gene by Etest
Enterobacter cloacae [38] = assay: Antimicrobial activity against Enterobacter cloacae isolate 533 containing PFGE genetic clone A expressing qnrB2 and beta-lactamase KPC-2 and SHV-12 gene by Etest

CCN1CCN(C(=O)N[C@@H](C(=O)N[C@@H]2C(=O)N3[C@@H]2SC(C)(C)[C@@H]3C(=O)O)c2ccccc2)C(=O)C1=O [PIPERACILLIN]
MIC (Enterobacter cloacae [1]): ≥ 128 mg/L | MIC (Enterobacter cloacae [2]): ≥ 128 mg/L | MIC (Enterobacter cloacae [3]): ≥ 128 mg/L | MIC (Enterobacter cloacae [4]): ≥ 128 mg/L | MIC (Escherichia coli [5]): ≥ 128 mg/L | MIC (Escherichia coli [6]): 64 mg/L | MIC (Enterobacter cloacae [7]): ≥ 128 mg/L | MIC (Enterobacter cloacae [8]): ≥ 128 mg/L | MIC (Enterobacter cloacae [9]): ≥ 128 mg/L | MIC (Enterobacter cloacae [10]): ≥ 128 mg/L | MIC (Enterobacter cloacae [11]): ≥ 128 mg/L | MIC (Enterobacter cloacae [12]): ≥ 128 mg/L | MIC (Enterobacter cloacae [13]): ≥ 128 mg/L | MIC (Escherichia coli [14]): ≤ 4 mg/L | MIC (Enterobacter cloacae [15]): ≥ 128 mg/L | MIC (Enterobacter cloacae [16]): ≥ 128 mg/L | MIC (Enterobacter cloacae [17]): ≥ 128 mg/L | MIC (Enterobacter cloacae [18]): ≥ 128 mg/L | MIC (Escherichia coli [19]): ≥ 128 mg/L | MIC (Escherichia coli [20]): 64 mg/L | MIC (Enterobacter cloacae [21]): ≥ 128 mg/L | MIC (Enterobacter cloacae [22]): ≥ 128 mg/L | MIC (Escherichia coli [23]): ≥ 128 mg/L | MIC (Enterobacter cloacae [24]): ≥ 128 mg/L | MIC (Enterobacter cloacae [25]): ≥ 128 mg/L | MIC (Escherichia coli [26]): ≥ 128 mg/L | MIC (Enterobacter cloacae [27]): ≥ 128 mg/L | MIC (Enterobacter cloacae [28]): ≥ 128 mg/L | MIC (Enterobacter cloacae [29]): 64 mg/L | MIC (Enterobacter cloacae [30]): ≥ 128 mg/L | MIC (Enterobacter cloacae [31]): ≥ 128 mg/L | MIC (Escherichia coli [32]): ≤ 4 mg/L | MIC (Enterobacter cloacae [33]): ≥ 128 mg/L | MIC (Enterobacter cloacae [34]): ≥ 128 mg/L | MIC (Enterobacter cloacae [35]): ≥ 128 mg/L | MIC (Enterobacter cloacae [36]): ≥ 128 mg/L | MIC (Enterobacter cloacae [37]): ≥ 128 mg/L | MIC (Enterobacter cloacae [38]): ≥ 128 mg/L
